We go through four molecules from ChEMBL document CHEMBL4312005, “Optimization of pyrrolizine-based Schiff bases with 4-thiazolidinone motif: Design, synthesis and investigation of cytotoxicity and anti-inflammatory potency” (Eur J Med Chem, 2020).

Each structure is given as a SMILES string. pIC50: −log10 of the molar value.

The target of assay [1] is T1, Serine/threonine-protein kinase Sgk1 (Homo sapiens) (UniProt O00141).
T1 sequence (whole entry): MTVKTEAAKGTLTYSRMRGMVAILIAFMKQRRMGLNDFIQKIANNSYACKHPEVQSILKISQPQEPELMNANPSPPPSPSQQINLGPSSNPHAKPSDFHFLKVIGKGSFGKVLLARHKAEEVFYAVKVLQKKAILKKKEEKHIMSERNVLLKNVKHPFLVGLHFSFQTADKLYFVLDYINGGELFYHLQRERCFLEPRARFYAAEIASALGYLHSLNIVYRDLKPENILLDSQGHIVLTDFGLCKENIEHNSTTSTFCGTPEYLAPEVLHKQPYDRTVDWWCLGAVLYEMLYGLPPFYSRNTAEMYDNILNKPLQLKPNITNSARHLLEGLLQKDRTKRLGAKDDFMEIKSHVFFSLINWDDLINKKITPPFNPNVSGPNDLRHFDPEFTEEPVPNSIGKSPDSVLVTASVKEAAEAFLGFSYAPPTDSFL
Briefly: Inhibition of recombinant human N-terminal GST-tagged SGK1 (60 to end residues) expressed in baculovirus infected Sf9 insect cells assessed as enzyme activity incubated for 15 mins by [gamma-33]ATP based scintillation counting method relative to control. Further details: scale not given: the % may be the effect or the level left.

The target of assay [2] is T2, Dual specificity tyrosine-phosphorylation-regulated kinase 3 (Homo sapiens) (UniProt O43781).
T2 sequence (whole entry): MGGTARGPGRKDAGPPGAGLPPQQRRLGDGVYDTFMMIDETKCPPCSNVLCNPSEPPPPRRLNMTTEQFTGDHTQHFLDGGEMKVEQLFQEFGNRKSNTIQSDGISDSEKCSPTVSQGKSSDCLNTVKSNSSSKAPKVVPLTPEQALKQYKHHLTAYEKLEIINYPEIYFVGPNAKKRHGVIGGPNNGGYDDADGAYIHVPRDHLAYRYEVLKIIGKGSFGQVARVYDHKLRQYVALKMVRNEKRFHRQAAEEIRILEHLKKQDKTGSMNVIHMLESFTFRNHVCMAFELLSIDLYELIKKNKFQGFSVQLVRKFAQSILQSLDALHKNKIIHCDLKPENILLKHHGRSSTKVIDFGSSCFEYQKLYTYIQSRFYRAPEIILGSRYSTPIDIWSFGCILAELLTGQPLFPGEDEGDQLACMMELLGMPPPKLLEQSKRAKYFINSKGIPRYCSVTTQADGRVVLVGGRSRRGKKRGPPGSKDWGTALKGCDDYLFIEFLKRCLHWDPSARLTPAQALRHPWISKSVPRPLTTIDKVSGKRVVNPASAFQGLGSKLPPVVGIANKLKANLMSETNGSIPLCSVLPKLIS
The assay is described as follows: Inhibition of DYRK3 (unknown origin) assessed as enzyme activity incubated for 15 mins by [gamma-33]ATP based scintillation counting method relative to control. Further details: scale not given: the % may be the effect or the level left.

Assay [3] addresses Vascular endothelial growth factor receptor 1 (Homo sapiens) (UniProt P17948). Briefly: Inhibition of recombinant human N-terminal GST-tagged FLT1 (784 to end residues) expressed in baculovirus infected Sf9 insect cells assessed as enzyme activity incubated for 15 mins by [gamma-33]ATP based scintillation counting method relative to control. Also on record: scale not given: the % may be the effect or the level left.

Assay [4] deals with MCF7. The assay is described as follows: Cell cycle arrest in human MCF7 cells assessed as subG1 accumulation at 5 uM incubated for 24 hrs by propidium iodide based flow cytometry (reference value: 0.6 to 3 %). The format is functional. (In general: Flow cytometry measures light scatter and fluorescence of single cells or particles in a stream.)
The subject of assay [5] is MRC5. The assay is described as follows: Cytotoxicity against human MRC5 cells assessed as reduction in cell growth incubated for 72 hrs by MTT assay. The format is cell-based. As to conditions: MRC5, 72 h. In a few lines:
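MTT assay on MCF-7, A2780, HT29 and normal MRC5 fibroblast lines (ATCC) grown in DMEM with 10% FBS. Cells exposed to compounds for 72 h, then reduced MTT read at 570 nm.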
For orientation: Tetrazolium dyes change colour on reduction, which living cells bring about.

Assay [6] concerns the target T3, Serine/threonine-protein kinase Nek1 (Homo sapiens) (UniProt Q96PY6).
T3 sequence (whole entry): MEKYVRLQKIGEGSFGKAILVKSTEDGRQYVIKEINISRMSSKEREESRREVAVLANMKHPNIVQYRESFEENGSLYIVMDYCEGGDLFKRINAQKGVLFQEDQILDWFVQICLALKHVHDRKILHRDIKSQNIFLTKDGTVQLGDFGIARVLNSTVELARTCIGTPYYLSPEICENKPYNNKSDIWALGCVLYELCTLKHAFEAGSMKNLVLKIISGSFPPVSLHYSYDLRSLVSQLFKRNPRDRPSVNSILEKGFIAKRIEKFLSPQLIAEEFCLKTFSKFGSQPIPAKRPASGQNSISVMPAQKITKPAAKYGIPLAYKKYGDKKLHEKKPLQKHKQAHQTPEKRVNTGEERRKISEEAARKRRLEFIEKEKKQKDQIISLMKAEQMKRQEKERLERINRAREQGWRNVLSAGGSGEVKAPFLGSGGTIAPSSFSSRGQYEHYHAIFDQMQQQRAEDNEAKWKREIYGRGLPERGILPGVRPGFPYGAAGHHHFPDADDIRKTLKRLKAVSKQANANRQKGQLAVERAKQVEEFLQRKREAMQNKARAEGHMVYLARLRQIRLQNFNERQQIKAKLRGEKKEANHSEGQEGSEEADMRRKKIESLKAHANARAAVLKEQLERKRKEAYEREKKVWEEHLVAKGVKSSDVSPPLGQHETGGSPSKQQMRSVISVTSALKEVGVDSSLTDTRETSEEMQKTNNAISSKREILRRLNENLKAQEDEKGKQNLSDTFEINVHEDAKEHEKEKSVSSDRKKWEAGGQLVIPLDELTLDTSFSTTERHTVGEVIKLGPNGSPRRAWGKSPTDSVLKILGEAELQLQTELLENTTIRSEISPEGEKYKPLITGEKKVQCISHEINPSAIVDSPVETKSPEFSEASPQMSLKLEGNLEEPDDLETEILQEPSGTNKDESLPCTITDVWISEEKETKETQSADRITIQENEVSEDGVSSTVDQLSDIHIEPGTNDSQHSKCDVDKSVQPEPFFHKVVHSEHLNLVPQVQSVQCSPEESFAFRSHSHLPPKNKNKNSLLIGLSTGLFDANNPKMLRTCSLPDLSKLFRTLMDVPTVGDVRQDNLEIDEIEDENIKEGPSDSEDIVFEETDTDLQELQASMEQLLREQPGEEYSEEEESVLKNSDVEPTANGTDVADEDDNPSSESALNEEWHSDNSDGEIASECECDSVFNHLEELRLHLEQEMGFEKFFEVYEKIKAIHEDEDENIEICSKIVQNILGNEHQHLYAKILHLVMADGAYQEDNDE
Briefly: Inhibition of recombinant human N-terminal GST-tagged full length NEK1 expressed in baculovirus infected Sf9 insect cells assessed as enzyme activity incubated for 15 mins by [gamma-33]ATP based scintillation counting method relative to control. Also on record: scale not given: the % may be the effect or the level left.

Assay [7] has as its system MCF7. The assay is described as follows: Cell cycle arrest in human MCF7 cells assessed as subG1 accumulation at 1 uM incubated for 24 hrs by propidium iodide based flow cytometry (reference value: 0.6 to 3 %). The class given is functional.
Assay [8] relates to MCF7. Briefly: Cell cycle arrest in human MCF7 cells assessed as G2/M phase accumulation at 10 uM incubated for 24 hrs by propidium iodide based flow cytometry (reference value: 17.2 to 26.8 %). The format is functional.

Vascular endothelial growth factor receptor 1 (Homo sapiens), sequence (P17948 whole entry): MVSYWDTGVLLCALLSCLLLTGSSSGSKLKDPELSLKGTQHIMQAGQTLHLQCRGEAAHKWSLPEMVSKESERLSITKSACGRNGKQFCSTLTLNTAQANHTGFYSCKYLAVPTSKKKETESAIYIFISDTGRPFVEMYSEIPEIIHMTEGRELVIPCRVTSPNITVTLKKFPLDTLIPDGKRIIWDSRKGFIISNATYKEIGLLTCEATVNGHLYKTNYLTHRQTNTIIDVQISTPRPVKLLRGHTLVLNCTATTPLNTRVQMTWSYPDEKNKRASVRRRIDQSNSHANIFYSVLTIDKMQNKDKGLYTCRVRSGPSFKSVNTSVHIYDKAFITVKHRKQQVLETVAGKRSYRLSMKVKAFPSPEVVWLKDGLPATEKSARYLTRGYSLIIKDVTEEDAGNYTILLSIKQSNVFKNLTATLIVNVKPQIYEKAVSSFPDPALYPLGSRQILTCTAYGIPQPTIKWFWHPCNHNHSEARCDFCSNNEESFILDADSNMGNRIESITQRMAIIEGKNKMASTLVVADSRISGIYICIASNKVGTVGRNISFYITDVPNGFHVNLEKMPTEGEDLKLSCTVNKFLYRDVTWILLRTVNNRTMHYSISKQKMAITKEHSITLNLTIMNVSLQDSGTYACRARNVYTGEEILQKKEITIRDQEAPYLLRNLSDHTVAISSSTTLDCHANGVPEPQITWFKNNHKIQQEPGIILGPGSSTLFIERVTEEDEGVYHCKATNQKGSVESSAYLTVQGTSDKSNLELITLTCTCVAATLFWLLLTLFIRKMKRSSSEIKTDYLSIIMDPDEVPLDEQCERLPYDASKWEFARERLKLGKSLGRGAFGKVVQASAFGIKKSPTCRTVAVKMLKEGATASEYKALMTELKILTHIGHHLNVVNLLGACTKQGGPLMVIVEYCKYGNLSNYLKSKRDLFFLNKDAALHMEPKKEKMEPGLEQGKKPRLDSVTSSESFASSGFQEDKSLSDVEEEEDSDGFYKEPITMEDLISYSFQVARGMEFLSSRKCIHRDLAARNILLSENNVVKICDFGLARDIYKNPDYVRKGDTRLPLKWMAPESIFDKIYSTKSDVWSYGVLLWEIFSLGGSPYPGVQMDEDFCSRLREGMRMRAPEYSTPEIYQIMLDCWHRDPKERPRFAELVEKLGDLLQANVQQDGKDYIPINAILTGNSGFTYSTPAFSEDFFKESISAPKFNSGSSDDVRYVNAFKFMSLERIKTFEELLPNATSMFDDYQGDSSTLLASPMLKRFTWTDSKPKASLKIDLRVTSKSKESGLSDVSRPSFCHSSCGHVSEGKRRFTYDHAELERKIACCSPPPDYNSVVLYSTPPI

Regarding `Cc1ccc(NC(=O)c2ccc(CN3CCN(C)CC3)cc2)cc1Nc1nccc(-c2cccnc2)n1`, the values for the Activity in assay [1], in assay [2] and in assay [3] were 3%, -10% and -10%, respectively.

The term pIC50 denotes the negative decadic logarithm of the IC50, by convention in mol/L. Consider `CCC1SCC(=O)N1c1c(C#N)c2n(c1C(=O)Nc1ccccc1)CCC2` (centres undefined), for which the Activity in assay [1] stood at 8%; in assay [4] it was 2.4%; in assay [6], 10%; in assay [7], 2.4%; in assay [2], 38%; in assay [8], 14.1%. The Activity in assay [3] came out at 32%. In assay [5], the pIC50 was 6.20.

With `CC/C=N/c1c(C#N)c2n(c1C(=O)Nc1ccccc1)CCC2`, the Activity in assay [1] is -14%; in assay [6], -1%; in assay [2] it was 33%; in assay [3], 18%. Further, the pIC50 in assay [5] was 5.50.

As to `CC(C)C/C=N/c1c(C#N)c2n(c1C(=O)Nc1ccc(Br)cc1)CCC2`, the Activity in assay [1] was 7%; in assay [4], 0.9%; in assay [6], -14%; in assay [7], 1%; in assay [2], -25%; in assay [8], 15.1%. In addition, the Activity in assay [3] was determined as 1%. In addition, the pIC50 in assay [5] is 4.59.
